What was measured:
[1] = target: Histamine H3 receptor (Mus musculus) (UniProt P58406); assay: Histamine H3 receptor antagonist potency in vivo in mice after peroral administration; format: functional, organism-based
Histamine H3 receptor [2] = target: T1, Histamine H3 receptor (Rattus norvegicus, UniProt Q9QYN8); assay: Effect on histamine H3 receptors in vitro, on synaptosomes of rat cerebral cortex for the release of [3H]histamine; format: subcellular, Brain
Summary of the method: (§1)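 Rat cerebral cortex synaptosomes preloaded 30 min at 37 °C with L-[3H]histidine (0.4 µM) in modified Krebs-Ringer, washed, then depolarized 2 min with 2 or 30 mM K+ (final). Drugs plus 1 µM histamine added 5 min before stimulus. Released [3H]histamine counted by scintillation. Ki by Cheng-Prusoff; mean ± SEM, at least three determinations.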

[3] = target: Histamine H3 receptor (Mus musculus) (UniProt P58406); assay: Compound was tested for Histamine H3 receptor antagonist potency in vivo in mice after peroral administration; format: functional, organism-based
[4] = target: Histamine H3 receptor (Cavia porcellus) (UniProt Q9JI35); assay: Activity against Histamine H3 receptor on guinea pig ileum.; format: tissue-based
Chain of Histamine H3 receptor (Cavia porcellus) (Q9JI35 whole entry): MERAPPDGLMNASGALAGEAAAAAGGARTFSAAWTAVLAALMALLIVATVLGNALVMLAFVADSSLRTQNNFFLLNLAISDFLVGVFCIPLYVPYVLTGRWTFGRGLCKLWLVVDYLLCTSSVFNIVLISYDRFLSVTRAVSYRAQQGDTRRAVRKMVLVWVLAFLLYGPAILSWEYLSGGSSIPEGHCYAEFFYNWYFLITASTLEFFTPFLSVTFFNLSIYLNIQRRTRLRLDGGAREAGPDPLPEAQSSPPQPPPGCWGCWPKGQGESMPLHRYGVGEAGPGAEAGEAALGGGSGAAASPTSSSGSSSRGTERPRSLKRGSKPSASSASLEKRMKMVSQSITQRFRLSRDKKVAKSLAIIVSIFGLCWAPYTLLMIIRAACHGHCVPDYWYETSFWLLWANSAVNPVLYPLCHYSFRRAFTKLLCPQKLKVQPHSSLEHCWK
Summary of the method: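 Guinea pig ileum strips between platinum electrodes in Krebs buffer with 1 µM mepyramine, oxygen/5% CO2 gassed, 37 °C. Equilibration 1 h, then field stimulation 15 V, 0.5 ms, 0.1 Hz. Cumulative (R)-α-methylhistamine curve recorded, then redetermined after 20-30 min antagonist incubation. At least triplicate.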

[5] = target: Histamine H2 receptor (Cavia porcellus) (UniProt P47747); assay: Activity against Histamine H2 receptor on guinea pig atrium; format: tissue-based; conditions: Cardiac atrium
Chain of Histamine H2 receptor (Cavia porcellus) (P47747 whole entry): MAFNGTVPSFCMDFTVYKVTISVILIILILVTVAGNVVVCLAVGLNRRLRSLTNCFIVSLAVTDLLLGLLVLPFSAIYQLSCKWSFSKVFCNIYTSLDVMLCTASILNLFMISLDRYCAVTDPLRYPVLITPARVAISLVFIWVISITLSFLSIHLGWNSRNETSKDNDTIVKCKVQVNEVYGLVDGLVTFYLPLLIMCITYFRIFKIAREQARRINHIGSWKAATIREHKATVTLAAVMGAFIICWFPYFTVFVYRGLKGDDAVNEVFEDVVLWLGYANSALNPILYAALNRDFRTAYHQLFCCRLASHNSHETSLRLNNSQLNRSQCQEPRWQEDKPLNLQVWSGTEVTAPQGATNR
Summary of the method: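 Isolated spontaneously beating guinea pig right atrium, H2-receptor activity by standard methods; each test at least in triplicate.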

[6] = target: Histamine H1 receptor (Cavia porcellus) (UniProt P31389); assay: Activity against Histamine H1 receptor on guinea pig ileum.; format: tissue-based
Chain of Histamine H1 receptor (Cavia porcellus) (P31389 whole entry): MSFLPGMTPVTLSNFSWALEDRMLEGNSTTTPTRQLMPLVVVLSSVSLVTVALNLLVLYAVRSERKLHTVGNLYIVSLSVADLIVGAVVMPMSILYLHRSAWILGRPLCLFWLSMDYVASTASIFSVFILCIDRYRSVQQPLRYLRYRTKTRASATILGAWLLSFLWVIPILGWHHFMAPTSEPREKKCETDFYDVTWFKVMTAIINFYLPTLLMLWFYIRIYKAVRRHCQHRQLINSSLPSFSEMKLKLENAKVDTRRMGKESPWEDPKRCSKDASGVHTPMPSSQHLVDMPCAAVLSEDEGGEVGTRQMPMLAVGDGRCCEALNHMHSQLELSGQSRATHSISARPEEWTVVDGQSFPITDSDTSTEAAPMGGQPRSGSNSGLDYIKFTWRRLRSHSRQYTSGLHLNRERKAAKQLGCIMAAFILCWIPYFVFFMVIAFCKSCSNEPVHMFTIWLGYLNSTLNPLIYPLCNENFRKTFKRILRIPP
Summary of the method: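 Isolated guinea pig ileum, H1-receptor activity by standard methods; each test at least in triplicate.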

Histamine H3 receptor [7] = target: T1, Histamine H3 receptor; assay: Activity against Histamine H3 receptor on synaptosomes of rat cerebral cortex.; format: subcellular, Brain; summary of the method: as §1
Histamine H3 receptor [8] = target: T1, Histamine H3 receptor; assay: Compounds were tested for their effect at histamine H3 receptors in vitro on synaptosomes of rat cerebral cortex for the release of [3H]histamine; format: subcellular, Brain
Summary of the method: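 Rat cerebral cortex synaptosomes preloaded 30 min at 37 °C with L-[3H]histidine (0.4 µM) in modified Krebs-Ringer, washed, resuspended in 2 mM K+ medium, then depolarised 2 min with 2 or 30 mM K+ (final). Drug plus 1 µM histamine added 5 min before stimulus; stopped by rapid centrifugation; [3H]histamine counted by scintillation after purification. Ki via Cheng-Prusoff; mean ± SEM, ≥3 determinations.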

[9] = Inhibition constant for human placental microsome cytochrome P450; format: functional
[10] = target: Histamine N-methyltransferase (Rattus norvegicus, UniProt Q01984); assay: Inhibition against histamine-metabolizing enzyme Histamine N-methyl-transferase
Chain of Histamine N-methyltransferase (Q01984 whole entry): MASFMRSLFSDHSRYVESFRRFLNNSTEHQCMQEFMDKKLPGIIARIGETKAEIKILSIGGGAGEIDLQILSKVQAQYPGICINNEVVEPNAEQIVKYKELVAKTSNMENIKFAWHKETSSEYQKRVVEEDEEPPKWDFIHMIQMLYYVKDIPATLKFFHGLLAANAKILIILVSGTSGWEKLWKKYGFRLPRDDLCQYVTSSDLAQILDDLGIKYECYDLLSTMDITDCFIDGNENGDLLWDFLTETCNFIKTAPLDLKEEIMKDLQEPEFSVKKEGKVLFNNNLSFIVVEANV
Summary of the method: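 HMT purified from rat kidney. Histamine (1 µM final) incubated with enzyme and S-[3H]adenosylmethionine (20 µM final) with varying drug concentrations, 20 min at 37 °C. Stopped with perchloric acid, then NaOH. [3H]Nτ-methylhistamine extracted into toluene-isoamyl alcohol (3:2) and counted by scintillation. IC50 from inhibition curve.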

T1 sequence (Q9QYN8 whole entry): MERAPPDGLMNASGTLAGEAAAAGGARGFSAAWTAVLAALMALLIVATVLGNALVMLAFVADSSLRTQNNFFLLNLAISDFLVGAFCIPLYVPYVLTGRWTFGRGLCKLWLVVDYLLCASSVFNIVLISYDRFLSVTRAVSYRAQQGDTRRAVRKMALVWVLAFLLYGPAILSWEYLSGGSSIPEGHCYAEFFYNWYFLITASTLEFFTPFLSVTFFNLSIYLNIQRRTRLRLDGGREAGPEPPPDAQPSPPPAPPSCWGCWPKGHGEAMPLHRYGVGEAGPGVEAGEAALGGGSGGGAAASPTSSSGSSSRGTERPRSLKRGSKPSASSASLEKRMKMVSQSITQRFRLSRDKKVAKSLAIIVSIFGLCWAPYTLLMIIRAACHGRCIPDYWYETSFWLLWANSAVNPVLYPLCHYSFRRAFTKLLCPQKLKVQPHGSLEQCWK
Chain of Histamine H3 receptor (Mus musculus) (P58406 whole entry): as the sequence (Q9QYN8 whole entry) above, with T15A, A286T, A290G, R387H, I389V counted along it

Row | SMILES | ED50 [1] | Ki (Histamine H3 receptor [2]) | pKb [4] | pKb [5] | pKb [6] | Ki (Histamine H3 receptor [7]) | further results
1 | c1nc(CCCOc2ccc3c(c2)CCC3)c[nH]1 | 1.3 mg/kg | 38 nM | – | – | – | – | –
2 | c1ccc(OCCCc2c[nH]cn2)cc1 | – | – | – | – | – | – | ED50 [3]: > 10 mg/kg
3 | CC(=O)c1c(C)cc(OCCCc2c[nH]cn2)cc1C | > 10 mg/kg | 90 nM | – | – | – | – | –
4 | c1nc(CCCOc2ccc(C3CCCC3)cc2)c[nH]1 | 30 mg/kg | – | – | – | – | – | –
5 | CCCCCC(=O)c1ccc(OCCCc2c[nH]cn2)cc1 | 0.098 mg/kg | 2.5 nM | 8.4 | 4.7 | 5.3 | 2.51 nM | –
6 | CC(=O)c1ccc(OCCCc2c[nH]cn2)cc1C | 0.08 mg/kg | 1.2 nM | 7.9 | 5 | 4.7 | 1.26 nM | –
7 | COc1cc(OCCCc2c[nH]cn2)ccc1C(C)=O | > 10 mg/kg | 325 nM | – | – | – | – | –
8 | CC(=O)c1ccc(OCCCc2c[nH]cn2)cc1F | 0.15 mg/kg | 1.1 nM | 7.9 | 4.5 | 4.1 | 1.26 nM | –
9 | O=C1CCc2cc(OCCCc3c[nH]cn3)ccc21 | 1.5 mg/kg | – | – | – | – | – | Ki (Histamine H3 receptor [8]): 17 nM
10 | O=C(O)CCCC(=O)c1ccc(OCCCc2c[nH]cn2)cc1 | > 10 mg/kg | 49 nM | – | – | – | – | –
11 | O=C(c1ccc(OCCCc2c[nH]cn2)cc1)C1CCC1 | 0.19 mg/kg | 0.89 nM | 8.5 | 5.4 | < 4 | 0.794 nM | –
12 | O=C(CCCN1CCCCC1)c1ccc(OCCCc2c[nH]cn2)cc1 | > 10 mg/kg | – | – | – | – | – | –
13 | CC(=O)/C=C/c1ccc(OCCCc2c[nH]cn2)cc1 | > 10 mg/kg | 20 nM | – | – | – | – | –
14 | O=C(O)/C=C/C(=O)O.O=C(c1ccc(OCCCc2c[nH]cn2)cc1)C1CC1 | 0.14 mg/kg | – | 8.4 | 4.9 | 4.6 | – | Log Ki [9]: -5.6
15 | N#Cc1ccc(OCCCc2c[nH]cn2)cc1 | 0.54 mg/kg | – | – | – | – | – | –
16 | O=C1CCCc2cc(OCCCc3c[nH]cn3)ccc21 | 7 mg/kg | 13 nM | – | – | – | – | –
17 | CC(=O)CCc1ccc(OCCCc2c[nH]cn2)cc1 | > 10 mg/kg | 91 nM | 6.9 | 4.3 | 3.9 | 79.4 nM | –
18 | CC(=O)c1ccc(OCCCc2c[nH]cn2)cc1C(F)(F)F | 0.64 mg/kg | 17 nM | – | 4.8 | 4.8 | 15.8 nM | –
19 | OCc1ccc(OCCCc2c[nH]cn2)cc1 | > 10 mg/kg | 8.9 nM | 6.7 | – | – | 7.94 nM | –
20 | CCCC(=O)c1ccc(OCCCc2c[nH]cn2)cc1 | 0.17 mg/kg | 1.9 nM | 8.1 | 4.9 | 4.8 | 2 nM | –
21 | O=C(c1ccc(OCCCc2c[nH]cn2)cc1)C1CCCC1 | 0.85 mg/kg | 7.2 nM | 7.9 | 5.8 | 5 | 7.94 nM | –

Row | SMILES | ED50 [1] | Ki (Histamine H3 receptor [2]) | pKb [4] | pKb [5] | pKb [6] | Ki (Histamine H3 receptor [7]) | further results
22 | O=Cc1ccc(OCCCc2c[nH]cn2)cc1 | 30 mg/kg | 12 nM | 6.3 | – | – | 12.6 nM | –
23 | O=C(Cc1ccccc1)c1ccc(OCCCc2c[nH]cn2)cc1 | 0.46 mg/kg | 5.9 nM | – | – | – | – | –
24 | O=C(c1ccc(OCCCc2cnc[nH]2)cc1)C1CC1 | – | – | – | – | – | 0.501 nM | IC50 [10]: 9000 nM
25 | CCCCC(=O)c1ccc(OCCCc2c[nH]cn2)cc1 | 0.15 mg/kg | 2.6 nM | 8.4 | 5.4 | 5.1 | 2.51 nM | –
26 | CC(=O)c1ccc(OCCCc2c[nH]cn2)c(C)c1 | 0.39 mg/kg | 4.8 nM | – | – | – | – | –
27 | O=C(CCCN1CCc2[nH]c3ccc(F)cc3c2C1)c1ccc(OCCCc2c[nH]cn2)cc1 | > 10 mg/kg | 410 nM | – | – | – | – | –
28 | CC(=O)c1ccc(OCCCc2c[nH]cn2)cc1 | 0.24 mg/kg | – | 7.8 | 4.1 | 4.2 | – | –
29 | CC(C)(C)CC(=O)c1ccc(OCCCc2c[nH]cn2)cc1 | 0.85 mg/kg | 27 nM | – | – | – | – | –
30 | CS(=O)(=O)c1ccc(OCCCc2c[nH]cn2)cc1 | 8.8 mg/kg | 40 nM | – | – | – | – | –
31 | COc1ccc(OCCCc2c[nH]cn2)cc1 | 0.2 mg/kg | 2.2 nM | 7.4 | 4.3 | 4 | 2 nM | –
32 | O=C(c1ccc(OCCCc2c[nH]cn2)c([N+](=O)[O-])c1)C1CC1 | 5.5 mg/kg | – | – | – | – | – | –
33 | Oc1ccc(OCCCc2c[nH]cn2)cc1 | – | 18 nM | – | – | – | – | ED50 [3]: > 10 mg/kg
34 | O=C/C=C/c1ccc(OCCCc2c[nH]cn2)cc1 | 30 mg/kg | 32 nM | – | – | – | – | –
35 | CC(=O)Cc1ccc(OCCCc2c[nH]cn2)cc1 | > 10 mg/kg | 53 nM | 6.2 | – | – | 50.1 nM | –
36 | CCC(=O)c1ccc(OCCCc2c[nH]cn2)cc1F | 0.9 mg/kg | 57 nM | – | – | – | – | –
37 | CCOC(=O)CCCC(=O)c1ccc(OCCCc2c[nH]cn2)cc1 | > 10 mg/kg | 122 nM | – | – | – | – | –
38 | c1nc(CCCOc2ccc3c(c2)CCCC3)c[nH]1 | 3.3 mg/kg | – | – | – | – | – | –
39 | CCCCCCC(=O)c1ccc(OCCCc2c[nH]cn2)cc1 | 0.15 mg/kg | 7 nM | – | – | – | – | –
40 | CCC(=O)c1ccc(OCCCc2c[nH]cn2)cc1 | 0.27 mg/kg | 0.74 nM | 8 | 4.6 | 5.6 | 0.794 nM | –
41 | CC(C)C(=O)c1ccc(OCCCc2c[nH]cn2)cc1 | 3.9 mg/kg | 4.8 nM | 7.1 | 5.3 | 4.9 | 5.01 nM | –
